# Measured values: ChEMBL document CHEMBL4196178, “Structure-Based Drug Design of Potent Pyrazole Derivatives against Rhinovirus Replication” (J Med Chem, 2018)
# Activity calls are given as the source filed them. The rule behind the calls is not given here.
# Key:
# [1] = Cytotoxicity against human HeLa Rh cells assessed as reduction in cell viability after 3 days by MTS assay; format: cell-based
# [2] = Selectivity index, ratio of CC50 for human HeLa Rh cells to EC50 for Rhinovirus B14 capsid infected in human HeLa Rh cells; format: toxicity, cell-based; conditions: read-out: Ratio CC50/EC50
# How it was run: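 SI = CC₅₀/EC₅₀ for RV-B14 in HeLa Rh cells, both from the same 3-day 35 °C MTS CPE assay. CC₅₀ was obtained by light-microscope scoring of compound-treated uninfected cells, and EC₅₀ from MTS dose-response. Both values were derived by logarithmic interpolation and reported as median ± median absolute deviation.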
# [3] = target: T1, VP1 capsid protein (Human rhinovirus sp.) (UniProt Q7T664); test: Inhibition of Rhinovirus B14 capsid infected in human HeLa Rh cells assessed as reduction in viral replication at 1 uM administered 2 hrs before infection measured after 8 hrs post infection by RT-qPCR analysis; format: cell-based
# T1 sequence (whole entry): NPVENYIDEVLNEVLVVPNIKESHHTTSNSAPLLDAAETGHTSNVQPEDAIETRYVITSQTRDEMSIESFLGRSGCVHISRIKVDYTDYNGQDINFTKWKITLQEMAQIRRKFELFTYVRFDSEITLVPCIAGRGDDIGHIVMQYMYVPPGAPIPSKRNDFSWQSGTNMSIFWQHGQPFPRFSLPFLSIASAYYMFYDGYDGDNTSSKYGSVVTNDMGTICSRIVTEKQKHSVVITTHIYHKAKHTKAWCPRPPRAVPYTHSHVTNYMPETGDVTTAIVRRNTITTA
# How it was run: (§1)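 HeLa Rh cells adhered overnight, then given 1 µM compound 2 h before, at, or 2, 4 or 6 h after RV-B14 infection. Untreated infected cells served as controls. Cells lysed at 8 h post-infection, DNases heat-inactivated at 75 °C for 15 min. Intracellular viral RNA measured by SYBR one-step qRT-PCR against a gBlock standard series, reported as genome equivalents per sample.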
# rhinovirus B14 [4] = test: Antiviral activity against Rhinovirus B14 infected in human HeLa Rh cells assessed as reduction in viral replication at 1 uM administered at the time of infection measured after 8 hrs post infection by RT-qPCR analysis; format: functional, organism-based; how it was run: as §1
# rhinovirus B14 [5] = test: Antiviral activity against Rhinovirus B14 infected in human HeLa Rh cells assessed as reduction in viral replication at 1 uM administered at >= 2 hrs post infection measured after 8 hrs post infection by RT-qPCR analysis; format: functional, organism-based; how it was run: as §1
# [6] = target: T1, VP1 capsid protein (Human rhinovirus sp.); test: Inhibition of Rhinovirus B14 capsid infected in human HeLa Rh cells assessed as number of wells with full cytopathic effect at 4 times EC50 concentration after 1st passage measured after 3 days by MTS assay relative to control; format: cell-based; design: scale not given: the % may be the effect or the level left
# How it was run: (§2)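 Confluent HeLa cells were infected with wild-type RV-B14 with compound present at 1x, 2x or 4x in vitro EC₅₀, n=4 wells. Supernatant was diluted 1:10 onto fresh HeLa cells with compound, for four passages. Value is percentage of wells with full CPE.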
# [7] = target: T1, VP1 capsid protein (Human rhinovirus sp.); test: Inhibition of Rhinovirus B14 capsid infected in human HeLa Rh cells assessed as number of wells with full cytopathic effect at 2 times EC50 concentration after 1st passage measured after 3 days by MTS assay relative to control; format: cell-based; design: scale not given: the % may be the effect or the level left; how it was run: as §2
# [8] = target: T1, VP1 capsid protein (Human rhinovirus sp.); test: Inhibition of Rhinovirus B14 capsid infected in human HeLa Rh cells assessed as number of wells with full cytopathic effect at EC50 concentration after 1st passage measured after 3 days by MTS assay relative to control; format: cell-based; design: scale not given: the % may be the effect or the level left; how it was run: as §2
# rhinovirus B14 [9] = test: Inhibition of Rhinovirus B14 capsid infected in human HeLa Rh cells assessed as number of wells with full cytopathic effect at 4 times EC50 concentration after 2nd passage measured after 3 days by MTS assay relative to control; format: functional; design: scale not given: the % may be the effect or the level left; how it was run: as §2
# [10] = target: T1, VP1 capsid protein (Human rhinovirus sp.); test: Inhibition of Rhinovirus B14 capsid infected in human HeLa Rh cells assessed as number of wells with full cytopathic effect at 2 times EC50 concentration after 2nd passage measured after 3 days by MTS assay relative to control; format: cell-based; design: scale not given: the % may be the effect or the level left; how it was run: as §2
# [11] = target: T1, VP1 capsid protein (Human rhinovirus sp.); test: Inhibition of Rhinovirus B14 capsid infected in human HeLa Rh cells assessed as number of wells with full cytopathic effect at EC50 concentration after 2nd passage measured after 3 days by MTS assay relative to control; format: cell-based; design: scale not given: the % may be the effect or the level left; how it was run: as §2
# [12] = target: T1, VP1 capsid protein (Human rhinovirus sp.); test: Inhibition of Rhinovirus B14 capsid infected in human HeLa Rh cells assessed as number of wells with full cytopathic effect at 4 times EC50 concentration after 3rd passage measured after 3 days by MTS assay relative to control; format: cell-based; design: scale not given: the % may be the effect or the level left; how it was run: as §2
# [13] = target: T1, VP1 capsid protein (Human rhinovirus sp.); test: Inhibition of Rhinovirus B14 capsid infected in human HeLa Rh cells assessed as number of wells with full cytopathic effect at 2 times EC50 concentration after 3rd passage measured after 3 days by MTS assay relative to control; format: cell-based; design: scale not given: the % may be the effect or the level left; how it was run: as §2
# [14] = target: T1, VP1 capsid protein (Human rhinovirus sp.); test: Inhibition of Rhinovirus B14 capsid infected in human HeLa Rh cells assessed as number of wells with full cytopathic effect at EC50 concentration after 3rd passage measured after 3 days by MTS assay relative to control; format: cell-based; design: scale not given: the % may be the effect or the level left; how it was run: as §2
# [15] = target: T1, VP1 capsid protein (Human rhinovirus sp.); test: Inhibition of Rhinovirus B14 capsid infected in human HeLa Rh cells assessed as number of wells with full cytopathic effect at 4 times EC50 concentration after 4th passage measured after 3 days by MTS assay relative to control; format: cell-based; design: scale not given: the % may be the effect or the level left; how it was run: as §2
# [16] = target: T1, VP1 capsid protein (Human rhinovirus sp.); test: Inhibition of Rhinovirus B14 capsid infected in human HeLa Rh cells assessed as number of wells with full cytopathic effect at 2 times EC50 concentration after 4th passage measured after 3 days by MTS assay relative to control; format: cell-based; design: scale not given: the % may be the effect or the level left; how it was run: as §2
# [17] = target: T1, VP1 capsid protein (Human rhinovirus sp.); test: Inhibition of Rhinovirus B14 capsid infected in human HeLa Rh cells assessed as number of wells with full cytopathic effect at EC50 concentration after 4th passage measured after 3 days by MTS assay relative to control; format: cell-based; design: scale not given: the % may be the effect or the level left; how it was run: as §2
# [18] = target: T1, VP1 capsid protein (Human rhinovirus sp.); test: Inhibition of capsid of VP1 A150V mutant harboring Rhinovirus B14 assessed as reduction of virus induced cytopathic effect at 4 times EC50 concentration after 4th passage measured after 3 days by MTS assay
# [19] = target: T1, VP1 capsid protein (Human rhinovirus sp.); test: Inhibition of capsid of VP1 A150V mutant harboring Rhinovirus B14 assessed as reduction of virus induced cytopathic effect at 2 times EC50 concentration after 4th passage measured after 3 days by MTS assay
# How it was run: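 After four passages of RV-B14 on HeLa cells with compound at 1x, 2x or 4x in vitro EC₅₀ (supernatant transferred 1:10 each passage), virus harvested at passage 4 was sequenced for the VP1 region by Sanger sequencing.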
# [20] = target: T1, VP1 capsid protein (Human rhinovirus sp.); test: Inhibition of capsid of VP1 C199W mutant harboring Rhinovirus B14 assessed as reduction of virus induced cytopathic effect at 1 times EC50 concentration after 4th passage measured after 3 days by MTS assay
# [21] = target: T1, VP1 capsid protein (Human rhinovirus sp.); test: Inhibition of capsid of VP1 V191E mutant harboring Rhinovirus B14 assessed as reduction of virus induced cytopathic effect at 2 times EC50 concentration after 4th passage measured after 3 days by MTS assay
smiles,measurement,setting,value
Cn1cc(-c2ccc(CC(O)c3ccc(-n4cccn4)cc3)c([N+](=O)[O-])c2)cn1 (racemic),CC50 at 72 h,[1],247 to 1000 µM
same,selectivity ratio,[2],1240 to 5000
same,inhibition,[3],Active
same,Activity,rhinovirus B14 [4],Active
same,Activity,rhinovirus B14 [5],inactive
same,Activity,[6],0%
same,Activity,[7],0%
same,Activity,[8],0%
same,Activity,rhinovirus B14 [9],0%
same,Activity,[10],0%
same,Activity,[11],0%
same,Activity,[12],0%
same,Activity,[13],0%
same,Activity,[14],50%
same,Activity,[15],0%
same,Activity,[16],50%
same,Activity,[17],50%
same,inhibition,[18],inactive
same,inhibition,[19],Active
same,inhibition,[20],Active
same,inhibition,[21],inactive
